Laboratory results reported in ChEMBL document CHEMBL1130336, “Polyanion inhibitors of human immunodeficiency virus and other viruses. 6. Micelle-like anti-HIV polyanionic compounds based on a carbohydrate core” (J Med Chem, 1997).

Assays:
HEL [1] = test: Concentration required to inhibit HEL cell growth by 50%; type: functional, cell-based; conditions: Homo sapiens
Vero [2] = test: Concentration required to cause a microscopically detectable alteration of normal Vero cell morphology; type: functional, cell-based; conditions: Chlorocebus sabaeus
HEL [3] = test: Concentration required to reduce human cytomegalo virus(AD-169) inducted cytopathicity by 50% (HEL cells); type: functional, cell-based
Outline: (§1)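 Virus was added in the presence of compound, and the cells were incubated until cytopathic effect was scored. The value is the concentration that reduces virus-induced CPE by 50%.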

Vero [4] = test: Concentration required to reduce reovirus-1 inducted cytopathicity by 50% (Vero cells); type: functional, cell-based; conditions: Chlorocebus sabaeus
HeLa [5] = test: Concentration required to reduce Coxsackie virus-inducted cytopathicity by 50% (HeLa cells); type: functional, cell-based; conditions: Homo sapiens
E6SM [6] = test: Concentration required to reduce herpes simplex virus-1TK (KOS) inducted cytopathicity by 50% (E6SM cells); type: functional, cell-based; conditions: Homo sapiens; outline: as §1
Vero [7] = test: Concentration required to reduce forest virus-inducted cytopathicity by 50% (Vero cells); type: functional, cell-based; conditions: Chlorocebus sabaeus
E6SM [8] = test: Concentration required to reduce herpes simplex virus-1TK( B2006) inducted cytopathicity by 50% (E6SM cells); type: functional, cell-based; conditions: Homo sapiens; outline: as §1
CEM-4 [9] = test: Concentration required to reduce the viability of uninfected CEM-4 cells by 50%; type: functional; conditions: Homo sapiens
Outline: (§2)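 Cytotoxicity in uninfected CEM-4 or MT-4 cells, measured as inhibition of cell growth. The value is the concentration that lowers viability by 50%.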

E6SM [10] = test: Concentration required to reduce herpes simplex virus-2(G) inducted cytopathicity by 50% (E6SM cells); type: functional, cell-based; conditions: Homo sapiens; outline: as §1
Vero [11] = test: Concentration required to reduce sindbis virus-inducted cytopathicity by 50% (Vero cells); type: functional, cell-based; conditions: Chlorocebus sabaeus
Vaccinia virus = test: Concentration required to reduce vaccinia virus-inducted cytopathicity by 50% (E6SM cells); type: functional, organism-based, Orthopoxvirus vaccinia
Vero [12] = test: Concentration required to reduce Junin virus-inducted cytopathicity by 50% (Vero cells); type: functional, cell-based; conditions: Chlorocebus sabaeus
Vero [13] = test: Concentration required to reduce parainfluenza-3 virus-inducted cytopathicity by 50% (Vero cells); type: functional, cell-based; conditions: Chlorocebus sabaeus
E6SM [14] = test: Concentration required to cause a microscopically detectable alteration of normal E6SM cell morphology; type: functional, cell-based; conditions: Homo sapiens, read-out: IC50
Outline: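 Minimum cytotoxic concentration, read microscopically as the level that causes a detectable alteration of normal cell morphology.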

HeLa [15] = test: Concentration required to reduce vesicular stomatitis virus-inducted cytopathicity by 50% (HeLa cells); type: functional, cell-based; conditions: Homo sapiens
HeLa [16] = test: Concentration required to reduce polio-1 virus-inducted cytopathicity by 50% (HeLa cells); type: functional, cell-based; conditions: Homo sapiens
E6SM [17] = test: Concentration required to reduce herpes simplex virus-2(196) inducted cytopathicity by 50% (E6SM cells); type: functional, cell-based; conditions: Homo sapiens; outline: as §1
MT4 [18] = test: Concentration required to inhibit human immunodeficiency virus-1 induced cytopathicity in MT-4 cells by 50%; type: functional, cell-based
Outline: (§3)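 MT-4 cells infected with HIV-1 (strain HTLV-III_B/LAI) or HIV-2 (strain LAV_ROD). The end point is 50% inhibition of virus-induced cytopathicity.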

Vero [19] = test: Concentration required to reduce Coxsackie virus-inducted cytopathicity by 50% (Vero cells); type: functional, cell-based; conditions: Chlorocebus sabaeus
Vero [20] = test: Concentration required to reduce Tacaribe virus-inducted cytopathicity by 50% (Vero cells); type: functional, cell-based; conditions: Chlorocebus sabaeus
E6SM [21] = test: Concentration required to reduce herpes simplex virus-1TK (McIntyre) inducted cytopathicity by 50% (E6SM cells); type: functional, cell-based; conditions: Homo sapiens; outline: as §1
MT4 [22] = test: Concentration required to reduce the viability of uninfected MT-4 cells by 50%; type: functional; conditions: Homo sapiens; outline: as §2
[23] = system: Human immunodeficiency virus 1; test: Concentration required to inhibit by 50% human immunodeficiency virus-1 induced syncytium formation upon coculturing persistently HIV-infected HUT-78 cells with MOLT-4 cells; type: functional, organism-based; conditions: Human immunodeficiency virus 1, MOLT-4
Outline: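 MOLT-4 (clone 8) cells at 1 × 10^6 cells/mL, cocultured with an equal number of persistently infected HUT-78/HIV-1 or HUT-78/HIV-2 cells across a range of compound concentrations. Giant cells were counted under the microscope after 24 h of cocultivation. The value is the concentration giving 50% inhibition of syncytium formation.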

E6SM [24] = test: Concentration required to reduce herpes simplex virus-1TK (VMW1837) inducted cytopathicity by 50% (E6SM cells); type: functional, cell-based; conditions: Homo sapiens; outline: as §1
HEL [25] = test: Concentration required to reduce human cytomegalo virus(Davis) inducted cytopathicity by 50% (HEL cells); type: functional, cell-based; outline: as §1
E6SM [26] = test: Concentration required to reduce herpes simplex virus-2(Lyons) inducted cytopathicity by 50% (E6SM cells); type: functional, cell-based; conditions: Homo sapiens; outline: as §1
E6SM [27] = test: Concentration required to reduce herpes simplex virus-1TK (F) inducted cytopathicity by 50% (E6SM cells); type: functional, cell-based; conditions: Homo sapiens; outline: as §1
CEM-4 [28] = test: Inhibitory concentration required to inhibit HIV-induced cytopathicity in CEM-4 cells by 50%; type: functional, cell-based; conditions: Homo sapiens
Outline: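 CEM-4 cells infected with HIV-1 (strain HTLV-III_B/LAI). The end point is 50% inhibition of HIV-induced cytopathicity.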

MT4 [29] = test: Concentration required to inhibit human immunodeficiency virus-2 induced cytopathicity in MT-4 cells by 50%; type: functional, cell-based; outline: as §3
[30] = system: Human immunodeficiency virus 2; test: Concentration required to inhibit by 50% human immunodeficiency virus-2 induced syncytium formation upon coculturing persistently HIV-infected HUT-78 cells with MOLT-4 cells; conditions: HUT-78, MOLT-4
HeLa [31] = test: Concentration required to cause a microscopically detectable alteration of normal Hela cell morphology; type: functional, cell-based; conditions: Homo sapiens

| SMILES | IC50 (HEL [1]) [µM] | IC50 (Vero [2]) [µM] | IC50 (HEL [3]) [µM] | IC50 (Vero [4]) [µM] | IC50 (HeLa [5]) [µM] | IC50 (E6SM [6]) [µM] | IC50 (E6SM [8]) [µM] | IC50 (E6SM [10]) [µM] | IC50 (Vero [11]) [µM] | IC50 (Vero [12]) [µM] | IC50 (Vero [13]) [µM] | minimum cytotoxic concentration (E6SM [14]) [µM] | IC50 (HeLa [15]) [µM] | IC50 (Vero [19]) [µM] | IC50 (Vero [20]) [µM] | CC50 (MT4 [22]) [µM] | IC50 [23] [µM] | IC50 (E6SM [24]) [µM] | IC50 (HEL [25]) [µM] | IC50 (MT4 [29]) [µM] | other results |
| --- | --- | --- | --- | --- | --- | --- | --- | --- | --- | --- | --- | --- | --- | --- | --- | --- | --- | --- | --- | --- | --- |
| O=C(O)CC(SCCCOC[C@H]1O[C@@H](OCCCSC(CC(=O)O)C(=O)O)[C@H](OCCCSC(CC(=O)O)C(=O)O)[C@@H](OCCCSC(CC(=O)O)C(=O)O)[C@@H]1OCCCSC(CC(=O)O)C(=O)O)C(=O)O (stereo partly specified) | > 37 | > 148 | > 37 | > 148 | > 148 | > 296 | > 296 | > 296 | > 148 | > 37 | > 148 | > 296 | > 148 | > 148 | > 37 | > 185 | > 185 | > 296 | > 37 | > 185 | IC50 (Vero [7]): > 148 µM; CC50 (CEM-4 [9]): > 74 µM; IC50 (Vaccinia virus; Orthopoxvirus vaccinia, E6SM): > 296 µM; IC50 (HeLa [16]): > 148 µM; IC50 (E6SM [17]): > 296 µM; IC50 (MT4 [18]): 85.9 µM; IC50 (E6SM [21]): > 296 µM; IC50 (E6SM [26]): > 296 µM; IC50 (E6SM [27]): > 296 µM; IC50 (CEM-4 [28]): > 74 µM |
| O=S(=O)(O)CCSCCCOC[C@H]1O[C@@H](OCCCSCCS(=O)(=O)O)[C@H](OCCCSCCS(=O)(=O)O)[C@@H](OCCCSCCS(=O)(=O)O)[C@@H]1OCCCSCCS(=O)(=O)O | > 42 | > 167 | > 42 | > 167 | > 167 | > 333 | > 333 | > 333 | > 167 | > 42 | > 167 | > 333 | > 167 | > 167 | > 42 | > 208 | > 208 | > 333 | > 333 | > 208 | IC50 (Vero [7]): > 167 µM; CC50 (CEM-4 [9]): > 83.3 µM; IC50 (Vaccinia virus; e6sm): > 167 µM; IC50 [30]: > 208 µM; IC50 (HeLa [16]): > 167 µM; IC50 (E6SM [17]): > 333 µM; IC50 (E6SM [21]): > 333 µM; IC50 (E6SM [26]): > 42 µM; IC50 (E6SM [27]): > 333 µM; IC50 (CEM-4 [28]): > 83.3 µM; IC50 (HeLa [31]): > 167 µM |
| O=C(O)CC(SCCCOC[C@H]1O[C@@H](O[C@H]2[C@H](OCCCSC(CC(=O)O)C(=O)O)[C@@H](OCCCSC(CC(=O)O)C(=O)O)C(OCCCSC(CC(=O)O)C(=O)O)O[C@@H]2COCCCSC(CC(=O)O)C(=O)O)[C@H](OCCCSC(CC(=O)O)C(=O)O)[C@@H](OCCCSC(CC(=O)O)C(=O)O)[C@@H]1OCCCSC(CC(=O)O)C(=O)O)C(=O)O (stereo partly specified) | > 22 | > 181 | 1.4 | > 181 | > 181 | > 181 | 45 | > 45 | > 181 | > 22 | > 181 | > 181 | > 181 | > 181 | > 22 | > 56.4 | 1.8 | > 181 | 0.4 | 4.17 | IC50 (Vaccinia virus; Orthopoxvirus vaccinia, E6SM): > 181 µM; IC50 [30]: 54.2 µM; IC50 (MT4 [18]): 0.04 µM; IC50 (HeLa [31]): > 181 µM |
| O=C(O)CCSCCCOC[C@H]1O[C@@H](OCCCSCCC(=O)O)[C@H](OCCCSCCC(=O)O)[C@@H](OCCCSCCC(=O)O)[C@@H]1OCCCSCCC(=O)O | – | – | – | – | – | – | – | – | – | – | – | – | – | – | – | – | – | – | – | – | CC50 (CEM-4 [9]): > 98 µM; IC50 (CEM-4 [28]): > 98 µM |
| O=C(O)CC(SCCCOC[C@H]1O[C@@H](O[C@H]2[C@H](OCCCSC(CC(=O)O)C(=O)O)[C@@H](OCCCSC(CC(=O)O)C(=O)O)[C@@H](OCCCSC(CC(=O)O)C(=O)O)O[C@@H]2COCCCSC(CC(=O)O)C(=O)O)[C@H](OCCCSC(CC(=O)O)C(=O)O)[C@@H](OCCCSC(CC(=O)O)C(=O)O)[C@@H]1OCCCSC(CC(=O)O)C(=O)O)C(=O)O (stereo partly specified) | > 22 | > 181 | 6.3 | > 181 | > 181 | 136 | 68 | 136 | > 181 | > 22 | > 181 | > 181 | > 181 | > 181 | > 22 | > 56.4 | 3.61 | > 181 | 3.6 | 4.47 | IC50 (Vaccinia virus; Orthopoxvirus vaccinia, E6SM): > 181 µM; IC50 [30]: 54.2 µM; IC50 (MT4 [18]): 0.37 µM; IC50 (HeLa [31]): > 181 µM |
